# Source: ChEMBL document CHEMBL3297682, “Synthesis and anticancer activity of γ-(triazolyl ethylidene)butenolides and polyfunctional pyrrolinones” (Eur J Med Chem, 2014)
# The source made the active and inactive calls. The rule behind the calls is not given here.
# Assays:
# MCF7 [1] = experiment: Antiproliferative activity against human MCF7 cells after 24 hrs by MTT assay; format: functional, cell-based; conditions: MCF7, 24 h
# How it was run: (§1)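 1×10^4 cells/well seeded in DMEM with 10% FBS and antibiotic-antimycotic, grown 24 h at 37 °C under 5% CO2. Compounds diluted in phenol red-free DMEM with 2% FBS and given for 24 h, with vehicle control. MTT (5 mg/mL, 20 µL) added for 3 h. Formazan dissolved in DMSO, absorbance read at 570 nm. IC50 is the concentration giving 50% growth inhibition.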
# MDA-MB-231 [2] = experiment: Antiproliferative activity against human MDA-MB-231 cells after 24 hrs by MTT assay; format: functional, cell-based; conditions: MDA-MB-231, 24 h; how it was run: as §1
# PC-3 [3] = experiment: Antiproliferative activity against human PC3 cells after 24 hrs by MTT assay; format: functional, cell-based; conditions: PC-3, 24 h; how it was run: as §1
# HCT-116 [4] = experiment: Antiproliferative activity against human HCT116 cells after 24 hrs by MTT assay; format: functional, cell-based; conditions: HCT-116, 24 h; how it was run: as §1
# U-937 [5] = experiment: Antiproliferative activity against human U937 cells after 24 hrs by MTT assay; format: functional, cell-based; conditions: U-937, 24 h; how it was run: as §1
# HEK293 = experiment: Cytotoxicity against human HEK293 cells after 24 hrs by MTT assay; format: cell-based; conditions: HEK293, 24 h; how it was run: as §1
# MDA-MB-231 [6] = experiment: Induction of reactive oxygen species production in human MDA-MB-231 cells after 24 hrs by DCFH-DA dye based flow cytometry; format: functional, cell-based
# How it was run: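 MDA-MB-231 cells (1×10^6) seeded 24 h in six-well plates, then treated 24 h. Cells harvested, washed in PBS and fixed in absolute methanol. Cells resuspended in PBS with 15 µg/mL DCFH-DA for 30 min in the dark, then pelleted, taken up in PBS, and fluorescence read by flow cytometry.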
# MDA-MB-231 [7] = experiment: Induction of cell cycle arrest in human MDA-MB-231 cells assessed as accumulation at subG1 phase at IC50 concentration measured after 24 hrs by propidium iodide staining based flow cytometry; format: functional
# How it was run: (§2)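 1×10^6 cells seeded in six-well plates and treated 24 h. Floating and trypsinized adherent cells pooled and fixed in 70% ethanol. Cells washed in PBS, then stained 30 min at room temperature in the dark with 30 µg/mL propidium iodide in PBS containing RNase A. DNA content measured by flow cytometry.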
# MCF7 [8] = experiment: Induction of cell cycle arrest in human MCF7 cells assessed as accumulation at subG1 phase at IC50 concentration measured after 24 hrs by propidium iodide staining based flow cytometry; format: functional; how it was run: as §2
# PC-3 [9] = experiment: Induction of cell cycle arrest in human PC3 cells assessed as accumulation at subG1 phase at IC50 concentration measured after 24 hrs by propidium iodide staining based flow cytometry; format: functional; how it was run: as §2
# U-937 [10] = experiment: Induction of cell cycle arrest in human U937 cells assessed as accumulation at subG1 phase at IC50 concentration measured after 24 hrs by propidium iodide staining based flow cytometry; format: functional; how it was run: as §2
# HCT-116 [11] = experiment: Induction of cell cycle arrest in human HCT116 cells assessed as accumulation at subG1 phase at IC50 concentration measured after 24 hrs by propidium iodide staining based flow cytometry; format: functional; how it was run: as §2
SMILES,IC50 (MCF7 [1]),IC50 (MDA-MB-231 [2]),IC50 (PC-3 [3]),IC50 (HCT-116 [4]),IC50 (U-937 [5]),IC50 (HEK293),Activity (MDA-MB-231 [6]),Activity (MDA-MB-231 [7]),Activity (MCF7 [8]),Activity (PC-3 [9]),Activity (U-937 [10]),Activity (HCT-116 [11])
CCCCCc1cn(C/C=C2\OC(=O)C(OCc3ccccc3)=C2OCc2ccccc2)nn1,> 100 µM,> 100 µM,> 100 µM,> 100 µM,> 100 µM,> 100 µM,–,–,–,–,–,–
O=C1NC(O)(CCn2cc(C3=CCCCC3)nn2)C(OCc2ccccc2)=C1OCc1ccccc1 (centres undefined),> 100 µM,13.1 µM,67.2 µM,> 100 µM,> 100 µM,70 µM,Active,–,–,–,–,–
COC1=C(OC)/C(=C/Cn2cc(-c3ccccc3)nn2)OC1=O,> 100 µM,> 100 µM,> 100 µM,> 100 µM,> 100 µM,> 100 µM,–,–,–,–,–,–
COC1=C(OC)/C(=C/Cn2cc(C3CC3)nn2)OC1=O,> 100 µM,> 100 µM,> 100 µM,> 100 µM,> 100 µM,> 100 µM,–,–,–,–,–,–
O=C1O/C(=C\Cn2cc(C3=CCCCC3)nn2)C(OCc2ccccc2)=C1OCc1ccccc1,> 100 µM,> 100 µM,55.6 µM,> 100 µM,> 100 µM,> 100 µM,–,–,–,–,–,–
O=C1O/C(=C\Cn2cc(-c3ccccn3)nn2)C(OCc2ccccc2)=C1OCc1ccccc1,> 100 µM,> 100 µM,> 100 µM,> 100 µM,70.2 µM,> 100 µM,–,–,–,–,–,–
Cc1ccc(-c2cn(C/C=C3\OC(=O)C(OCc4ccccc4)=C3OCc3ccccc3)nn2)cc1,> 100 µM,> 100 µM,> 100 µM,> 100 µM,> 100 µM,> 100 µM,–,–,–,–,–,–
CCCc1cn(CCC2(O)C(OCc3ccccc3)=C(OCc3ccccc3)C(=O)N2CCC)nn1 (centres undefined),> 100 µM,> 100 µM,35 µM,> 100 µM,> 100 µM,90 µM,–,–,–,–,–,–
O=C1O/C(=C\Cn2cc(-c3ccccc3)nn2)C(OCc2ccccc2)=C1OCc1ccccc1,> 100 µM,44 µM,> 100 µM,> 100 µM,> 100 µM,> 100 µM,–,–,–,–,–,–
O=C1O/C(=C\Cn2cc(CCCCO)nn2)C(OCc2ccccc2)=C1OCc1ccccc1,53.6 µM,> 100 µM,> 100 µM,> 100 µM,> 100 µM,> 100 µM,–,–,–,–,–,–
O=C1O/C(=C\Cn2cc(C3CC3)nn2)C(OCc2ccccc2)=C1OCc1ccccc1,> 100 µM,> 100 µM,> 100 µM,> 100 µM,> 100 µM,> 100 µM,–,–,–,–,–,–
CC(C)(C)c1ccc(-c2cn(C/C=C3\OC(=O)C(OCc4ccccc4)=C3OCc3ccccc3)nn2)cc1,> 100 µM,51.2 µM,> 100 µM,> 100 µM,> 100 µM,> 100 µM,–,–,–,–,–,–
COC1=C(OC)/C(=C/Cn2cc(Cc3ccccc3)nn2)OC1=O,> 100 µM,> 100 µM,> 100 µM,> 100 µM,> 100 µM,> 100 µM,–,–,–,–,–,–
CCCCCC(O)c1cn(C/C=C2\OC(=O)C(OC)=C2OC)nn1 (centres undefined),> 100 µM,35.5 µM,> 100 µM,> 100 µM,> 100 µM,80 µM,–,–,–,–,–,–
CCCc1cn(C/C=C2\OC(=O)C(OCc3ccccc3)=C2OCc2ccccc2)nn1,> 100 µM,> 100 µM,> 100 µM,> 100 µM,> 100 µM,> 100 µM,–,–,–,–,–,–
CCCCc1cn(C/C=C2\OC(=O)C(OCc3ccccc3)=C2OCc2ccccc2)nn1,> 100 µM,> 100 µM,> 100 µM,64.3 µM,> 100 µM,> 100 µM,–,–,–,–,–,–
COC1=C(OC)/C(=C/Cn2cc(-c3ccccn3)nn2)OC1=O,> 100 µM,> 100 µM,> 100 µM,> 100 µM,> 100 µM,> 100 µM,–,–,–,–,–,–
CCCCCCCCN1C(=O)C(OCc2ccccc2)=C(OCc2ccccc2)/C1=C/Cn1cc(-c2ccccn2)nn1,46.2 µM,> 100 µM,> 100 µM,> 100 µM,90.2 µM,83 µM,–,–,–,–,–,–
CCCc1cn(C/C=C2/C(OCc3ccccc3)=C(OCc3ccccc3)C(=O)N2CCC)nn1,66.8 µM,> 100 µM,> 100 µM,> 100 µM,80.5 µM,82 µM,–,–,–,–,–,–
COC1=C(OC)/C(=C/Cn2cc(-c3ccc(C(C)(C)C)cc3)nn2)OC1=O,> 100 µM,> 100 µM,> 100 µM,> 100 µM,30 µM,> 100 µM,–,–,–,–,–,–
CCCCCCc1cn(C/C=C2\OC(=O)C(OC)=C2OC)nn1,> 100 µM,74.7 µM,> 100 µM,> 100 µM,> 100 µM,> 100 µM,–,–,–,–,–,–

# Molecules with a lower IC50 (MCF7 [1]), results first:
IC50 (MCF7 [1]),IC50 (MDA-MB-231 [2]),IC50 (PC-3 [3]),IC50 (HCT-116 [4]),IC50 (U-937 [5]),SMILES,IC50 (HEK293),Activity (MDA-MB-231 [6]),Activity (MDA-MB-231 [7]),Activity (MCF7 [8]),Activity (PC-3 [9]),Activity (U-937 [10]),Activity (HCT-116 [11])
35 µM,> 100 µM,> 100 µM,> 100 µM,> 100 µM,COC1=C(OC)/C(=C/Cn2cc(CO)nn2)OC1=O,> 100 µM,–,–,–,–,–,–
40 µM,29.2 µM,71.3 µM,83.1 µM,> 100 µM,O=C1O/C(=C\Cn2cc(Cc3ccccc3)nn2)C(OCc2ccccc2)=C1OCc1ccccc1,70 µM,Active,–,–,–,–,–
24.3 µM,> 100 µM,80.3 µM,> 100 µM,84.2 µM,CCCCCCCCN1C(=O)C(OCc2ccccc2)=C(OCc2ccccc2)C1(O)CCn1cc(-c2ccccn2)nn1 (centres undefined),> 100 µM,–,–,–,–,–,–
32 µM,> 100 µM,65.5 µM,> 100 µM,60.2 µM,CC(C)(C)c1ccc(-c2cn(CCC3(O)C(OCc4ccccc4)=C(OCc4ccccc4)C(=O)N3CCc3ccccc3)nn2)cc1 (centres undefined),71 µM,–,–,–,–,–,–
6 µM,14 µM,7 µM,–,–,CC/C(=C(\c1ccccc1)c1ccc(OCCN(C)C)cc1)c1ccccc1 [TAMOXIFEN],50 µM,–,–,–,–,–,–
20.5 µM,21.1 µM,> 100 µM,53.4 µM,21.5 µM,O=C1NC(O)(CCn2cc(-c3ccccc3)nn2)C(OCc2ccccc2)=C1OCc1ccccc1 (centres undefined),> 100 µM,Active,Active,Active,Active,Active,Active
24 µM,82.2 µM,84.2 µM,74.3 µM,54 µM,Cc1ccc(-c2cn(CCC3(O)NC(=O)C(OCc4ccccc4)=C3OCc3ccccc3)nn2)cc1 (centres undefined),45 µM,–,–,–,–,–,–
35 µM,87.5 µM,> 100 µM,> 100 µM,> 100 µM,COC1=C(OC)/C(=C/Cn2cc(CCCCO)nn2)OC1=O,> 100 µM,–,–,–,–,–,–
25.1 µM,> 100 µM,43 µM,> 100 µM,56.5 µM,CC(C)(C)c1ccc(-c2cn(CCC3(O)NC(=O)C(OCc4ccccc4)=C3OCc3ccccc3)nn2)cc1 (centres undefined),> 100 µM,–,–,–,–,–,–
39.2 µM,> 100 µM,> 100 µM,51.2 µM,> 100 µM,O=C1NC(O)(CCn2cc(Cc3ccccc3)nn2)C(OCc2ccccc2)=C1OCc1ccccc1 (centres undefined),86 µM,–,–,–,–,–,–
22.6 µM,18.3 µM,35.3 µM,46.3 µM,20.3 µM,COC1=C(OC)C(O)(CCn2cc(-c3ccccc3)nn2)NC1=O (centres undefined),62 µM,Active,Active,Active,Active,Active,Active
